Laboratory results published in ChEMBL document CHEMBL4138159, “Design, synthesis and evaluation of amino-substituted 1H-phenalen-1-ones as anti-leishmanial agents” (Eur J Med Chem, 2018).
Calls of active or inactive are those of the source. The calls are words filed in the database; no cut-off is given here.

Legend:
Leishmania amazonensis [1] = experiment: Antileishmanial activity against Leishmania amazonensis MHOM/BR/77/LTB0016 promastigotes after 72 hrs by Alamarblue assay; type: functional, organism-based; conditions: MHOM/BR/77/LTB0016, 72 h
Procedure, shortened: (§1)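 Log-phase promastigotes (10⁵/well, grown in Schneider's medium with 10% FBS at 26 °C) added to serial compound dilutions in phenol red-free RPMI 1640 with 10% heat-inactivated FBS, plus 10% alamarBlue. Incubated 72 h at 27 °C in the dark. Read at 560 nm against 590 nm reference. Single-concentration screen at 25 µM. IC50 by non-linear regression. Three experiments, each in duplicate.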

Leishmania donovani [2] = experiment: Antileishmanial activity against Leishmania donovani MHOM/IN/90/GE1F8R promastigotes after 72 hrs by Alamarblue assay; type: functional, organism-based; procedure, shortened: as §1
Leishmania amazonensis [3] = experiment: Induction of mitochondrial membrane potential loss in Leishmania amazonensis MHOM/BR/77/LTB0016 promastigotes at antileishmanial IC90 after 24 hrs by JC-1 staining-based spectrofluorometric analysis; type: functional, organism-based
Leishmania amazonensis [4] = experiment: Antileishmanial activity against Leishmania amazonensis MHOM/BR/77/LTB0016 amastigotes infected in mouse J774A.1 cells assessed as reduction in transformation of rescued amastigotes to promastiogtes after 24 hrs by Alamarblue assay; type: functional, organism-based; conditions: MHOM/BR/77/LTB0016, J774.A1, 24 h
[5] = Cytotoxicity against mouse J774A.1 cells; type: cell-based, J774.A1
[6] = Selectivity index, ratio of CC50 for mouse J774A.1 cells to IC50 for Leishmania amazonensis MHOM/BR/77/LTB0016 amastigotes infected in mouse J774A.1 cells; type: toxicity, cell-based; conditions: read-out: Ratio CC50/IC50
Procedure, shortened: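 SI = CC50 in J774A.1 macrophages divided by IC50 against intracellular L. amazonensis amastigotes.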

Leishmania donovani [7] = experiment: Antileishmanial activity against Leishmania donovani MHOM/SD/00/1S-2D promastigotes preincubated for 2 hrs followed by compound wash measured after 48 hrs by MTT assay; type: functional, organism-based
Leishmania donovani [8] = experiment: Antileishmanial activity against Leishmania donovani MHOM/IN/90/GE1F8R promastigotes at 25 uM after 72 hrs by Alamarblue assay relative to control; type: functional; procedure, shortened: as §1
Leishmania amazonensis [9] = experiment: Antileishmanial activity against Leishmania amazonensis MHOM/BR/77/LTB0016 promastigotes at 25 uM after 72 hrs by Alamarblue assay relative to control; type: functional; procedure, shortened: as §1
Leishmania amazonensis [10] = experiment: Potency index, ratio of miltefosine IC50 to compound IC50 for Leishmania amazonensis MHOM/BR/77/LTB0016 amastigotes infected in mouse J774A.1 cells; type: functional

## O=C1C=Cc2cccc3cccc1c23 [PERINAPHTHENONE]
Leishmania amazonensis [1]
  IC50: > 25 µM
Leishmania donovani [2]
  IC50: > 25 µM

## O=C1C(Nc2ccccn2)=Cc2cccc3cccc1c23
Leishmania amazonensis [1]
  IC50: > 25 µM
Leishmania donovani [2]
  IC50: > 25 µM

## O=C1C=C(NCc2ccccc2)c2cccc3cccc1c23
Leishmania amazonensis [1]
  IC50: > 25 µM
Leishmania donovani [2]
  IC50: > 25 µM

## CN(CCO)c1ccc2cccc3c2c1C(=O)C=C3
Leishmania amazonensis [1]
  IC50: > 25 µM
Leishmania donovani [2]
  IC50: > 25 µM

## O=C1C=C(N2CCN(Cc3ccccc3)CC2)c2cccc3cccc1c23
Leishmania amazonensis [3]
  Activity: Active
Leishmania amazonensis [1]
  IC50: 9.7 µM
Leishmania amazonensis [4]
  IC50: 1.1 µM
[5]
  CC50: 28.5 µM
Leishmania donovani [2]
  IC50: 24 µM
[6]
  selectivity ratio: 26

## O=C1C=Cc2cccc3ccc(N4CCCCC4)c1c23
Leishmania amazonensis [1]
  IC50: > 25 µM
Leishmania donovani [2]
  IC50: > 25 µM

## CCCCCCCCCCCCCCCCOP(=O)([O-])OCC[N+](C)(C)C [MILTEFOSINE]
Leishmania amazonensis [3]
  Activity: Active
Leishmania amazonensis [1]
  IC50: 6.5 µM
Leishmania amazonensis [4]
  IC50: 3.1 µM
[5]
  CC50: 73.7 µM
Leishmania donovani [2]
  IC50: 3.3 µM
[6]
  selectivity ratio: 23.8

## CCCNc1ccc2cccc3c2c1C(=O)C=C3
Leishmania amazonensis [1]
  IC50: > 25 µM
Leishmania donovani [2]
  IC50: > 25 µM

## O=C1C=C(N2CCOCC2)c2cccc3cccc1c23
Leishmania amazonensis [1]
  IC50: > 25 µM
Leishmania donovani [2]
  IC50: > 25 µM

## O=C1C(N2CCN(Cc3ccccc3)CC2)=Cc2cccc3cccc1c23
Leishmania amazonensis [3]
  Activity: inactive
Leishmania amazonensis [1]
  IC50: 24 µM
Leishmania amazonensis [4]
  IC50: 2.4 µM
[5]
  CC50: 122 µM
Leishmania donovani [2]
  IC50: 26.4 µM
[6]
  selectivity ratio: 51

## O=C1C=Cc2cccc3ccc(Nc4cccnc4)c1c23
Leishmania amazonensis [1]
  IC50: > 25 µM
Leishmania donovani [2]
  IC50: > 25 µM

## O=C1C(O)=Cc2cccc3ccc(-c4ccccc4)c1c23
Leishmania donovani [7]
  IC50: 35 to 40 µM

## COC1=Cc2cccc3ccc(-c4ccccc4)c(c23)C1=O
Leishmania donovani [7]
  IC50: 35 to 40 µM

## O=C1C=Cc2c(N3CCN(Cc4ccccc4)CC3)ccc3cccc1c23
Leishmania amazonensis [1]
  IC50: 17.5 µM
Leishmania donovani [2]
  IC50: 26.3 µM

## O=C1C=Cc2c(NCc3ccccc3)ccc3cccc1c23
Leishmania amazonensis [1]
  IC50: > 25 µM
Leishmania donovani [2]
  IC50: > 25 µM

## CCCNC1=Cc2cccc3cccc(c23)C1=O
Leishmania amazonensis [1]
  IC50: > 25 µM
Leishmania donovani [2]
  IC50: > 25 µM
Leishmania donovani [8]
  Activity: <25%
Leishmania amazonensis [9]
  Activity: <25%

## O=C1C=C(N2CCCCC2)c2cccc3cccc1c23
Leishmania amazonensis [1]
  IC50: > 25 µM
Leishmania donovani [2]
  IC50: > 25 µM

## O=C1C=Cc2cccc3ccc(Nc4ccccn4)c1c23
Leishmania amazonensis [1]
  IC50: > 25 µM
Leishmania donovani [2]
  IC50: > 25 µM

## CN(C)CCNC1=CC(=O)c2cccc3cccc1c23
Leishmania amazonensis [3]
  Activity: Active
Leishmania amazonensis [1]
  IC50: 2.1 µM
Leishmania amazonensis [4]
  IC50: 0.6 µM
[5]
  CC50: 95.6 µM
Leishmania donovani [2]
  IC50: 4.3 µM
Leishmania amazonensis [10]
  Ratio IC50: 3 - 5
[6]
  selectivity ratio: 159

## NC1=Cc2cccc3cccc(c23)C1=O
Leishmania amazonensis [1]
  IC50: > 25 µM
Leishmania donovani [2]
  IC50: > 25 µM
Leishmania donovani [8]
  Activity: <25%
Leishmania amazonensis [9]
  Activity: <25%

## N#Cc1ccc(NC2=Cc3cccc4cccc(c34)C2=O)cc1
Leishmania amazonensis [1]
  IC50: > 25 µM
Leishmania donovani [2]
  IC50: > 25 µM

## N#Cc1ccc(Nc2ccc3cccc4c3c2C(=O)C=C4)cc1
Leishmania amazonensis [1]
  IC50: > 25 µM
Leishmania donovani [2]
  IC50: > 25 µM

## O=C1C(Nc2ccccc2)=Cc2cccc3cccc1c23
Leishmania amazonensis [1]
  IC50: > 25 µM
Leishmania donovani [2]
  IC50: > 25 µM

## O=C1C=C(N2CCN(c3ncccn3)CC2)c2cccc3cccc1c23
Leishmania amazonensis [1]
  IC50: > 25 µM
Leishmania donovani [2]
  IC50: > 25 µM

## O=C1C(N2CCN(c3ncccn3)CC2)=Cc2cccc3cccc1c23
Leishmania amazonensis [1]
  IC50: > 25 µM
Leishmania donovani [2]
  IC50: > 25 µM

## O=C1C(NCc2ccccc2)=Cc2cccc3cccc1c23
Leishmania amazonensis [1]
  IC50: > 25 µM
Leishmania donovani [2]
  IC50: > 25 µM

## CN(C)CCNC1=Cc2cccc3cccc(c23)C1=O
Leishmania amazonensis [3]
  Activity: Active
Leishmania amazonensis [1]
  IC50: 6 µM
Leishmania amazonensis [4]
  IC50: 0.9 µM
[5]
  CC50: 122 µM
Leishmania donovani [2]
  IC50: 9.6 µM
Leishmania amazonensis [10]
  Ratio IC50: 3 - 5
[6]
  selectivity ratio: 136

## O=C1C=Cc2cccc3ccc(Nc4ccccc4)c1c23
Leishmania amazonensis [1]
  IC50: > 25 µM
Leishmania donovani [2]
  IC50: > 25 µM

## CN(CCO)C1=CC(=O)c2cccc3cccc1c23
Leishmania amazonensis [1]
  IC50: > 25 µM
Leishmania donovani [2]
  IC50: > 25 µM

## O=C1C(Nc2cccnc2)=Cc2cccc3cccc1c23
Leishmania amazonensis [1]
  IC50: > 25 µM
Leishmania donovani [2]
  IC50: > 25 µM
Leishmania donovani [8]
  Activity: <25%
Leishmania amazonensis [9]
  Activity: <25%

## CN(C)CCNc1ccc2cccc3c2c1C=CC3=O
Leishmania amazonensis [1]
  IC50: 7.2 µM
Leishmania donovani [2]
  IC50: 32.7 µM

## O=C1C=Cc2cccc3ccc(O)c1c23
Leishmania amazonensis [1]
  IC50: > 25 µM
Leishmania donovani [2]
  IC50: > 25 µM

## O=C1C=Cc2cccc3ccc(N4CCOCC4)c1c23
Leishmania amazonensis [1]
  IC50: > 25 µM
Leishmania donovani [2]
  IC50: > 25 µM

## O=C1C=Cc2cccc3ccc(N4CCN(Cc5ccccc5)CC4)c1c23
Leishmania amazonensis [3]
  Activity: inactive
Leishmania amazonensis [1]
  IC50: 11.6 µM
Leishmania amazonensis [4]
  IC50: 0.6 µM
[5]
  CC50: 91.7 µM
Leishmania donovani [2]
  IC50: 14 µM
Leishmania amazonensis [10]
  Ratio IC50: 3 - 5
[6]
  selectivity ratio: 153

## Nc1ccc2cccc3c2c1C(=O)C=C3
Leishmania amazonensis [1]
  IC50: 26.2 µM
Leishmania donovani [2]
  IC50: > 25 µM

## O=C1C=Cc2cccc3ccc(NCc4ccccc4)c1c23
Leishmania amazonensis [3]
  Activity: Active
Leishmania amazonensis [1]
  IC50: 3.5 µM
Leishmania amazonensis [4]
  IC50: 2.3 µM
[5]
  CC50: 9.4 µM
Leishmania donovani [2]
  IC50: 8.3 µM
[6]
  selectivity ratio: 4.1

## CN(C)CCNc1ccc2cccc3c2c1C(=O)C=C3
Leishmania amazonensis [3]
  Activity: Active
Leishmania amazonensis [1]
  IC50: 1.4 µM
Leishmania amazonensis [4]
  IC50: 0.7 µM
[5]
  CC50: 38.9 µM
Leishmania donovani [2]
  IC50: 2.8 µM
[6]
  selectivity ratio: 55.6

## CCCNC1=CC(=O)c2cccc3cccc1c23
Leishmania amazonensis [1]
  IC50: > 25 µM
Leishmania donovani [2]
  IC50: > 25 µM

## CN(CCO)C1=Cc2cccc3cccc(c23)C1=O
Leishmania amazonensis [1]
  IC50: > 25 µM
Leishmania donovani [2]
  IC50: > 25 µM
Leishmania donovani [8]
  Activity: <25%
Leishmania amazonensis [9]
  Activity: <25%

## O=C1C=Cc2cccc3ccc(N4CCN(c5ncccn5)CC4)c1c23
Leishmania amazonensis [1]
  IC50: > 25 µM
Leishmania donovani [2]
  IC50: > 25 µM

## O=C1C(N2CCOCC2)=Cc2cccc3cccc1c23
Leishmania amazonensis [1]
  IC50: > 25 µM
Leishmania donovani [2]
  IC50: > 25 µM

## O=C1C=Cc2cccc3ccc(NCCO)c1c23
Leishmania amazonensis [1]
  IC50: 27.4 µM
Leishmania donovani [2]
  IC50: > 25 µM
